Assay results: ChEMBL document CHEMBL2331483, “3-Hydroxypyridin-2-thione as novel zinc binding group for selective histone deacetylase inhibition” (J Med Chem, 2013)
Calls of active or inactive are those of the source. The rule behind the calls is not given here.

Experiments:
[1] = biological target: T1, Histone deacetylase 8 (Homo sapiens) (UniProt Q9BY41); assay: Inhibition of HDAC8 (unknown origin) at 10 uM after 60 mins by SAMDI […] analysis relative to control
T1 sequence (whole entry): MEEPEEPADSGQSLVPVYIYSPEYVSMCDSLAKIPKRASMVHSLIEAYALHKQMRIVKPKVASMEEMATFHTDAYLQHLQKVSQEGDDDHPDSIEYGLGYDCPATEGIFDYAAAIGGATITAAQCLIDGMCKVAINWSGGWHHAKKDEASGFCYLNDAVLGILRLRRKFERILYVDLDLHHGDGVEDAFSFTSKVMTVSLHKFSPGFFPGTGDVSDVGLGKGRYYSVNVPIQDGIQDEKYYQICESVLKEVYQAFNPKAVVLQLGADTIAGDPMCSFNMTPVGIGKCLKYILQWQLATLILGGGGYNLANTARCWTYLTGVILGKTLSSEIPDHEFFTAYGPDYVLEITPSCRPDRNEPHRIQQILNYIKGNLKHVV
In short: (§1)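 Label-free SAMDI deacetylase assay: isoform-optimized peptide substrate (50 μM) with enzyme (250 nM) and inhibitor, 60 min at 37°C. Reactions were quenched with TSA, immobilized on maleimide monolayers, washed and read by MALDI-MS. Yield came from substrate and deacetylated product peak intensities, in triplicate.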

[2] = biological target: T1, Histone deacetylase 8 (Homo sapiens); assay: (§2) Inhibition of HDAC8 (unknown origin) after 60 mins by SAMDI […] analysis
[3] = biological target: Histone deacetylase 1 (Homo sapiens) (UniProt Q13547); assay: Inhibition of HDAC1 (unknown origin) after 60 mins by SAMDI […] analysis; in short: as §1
Histone deacetylase 1 (Homo sapiens), sequence (Q13547 whole entry): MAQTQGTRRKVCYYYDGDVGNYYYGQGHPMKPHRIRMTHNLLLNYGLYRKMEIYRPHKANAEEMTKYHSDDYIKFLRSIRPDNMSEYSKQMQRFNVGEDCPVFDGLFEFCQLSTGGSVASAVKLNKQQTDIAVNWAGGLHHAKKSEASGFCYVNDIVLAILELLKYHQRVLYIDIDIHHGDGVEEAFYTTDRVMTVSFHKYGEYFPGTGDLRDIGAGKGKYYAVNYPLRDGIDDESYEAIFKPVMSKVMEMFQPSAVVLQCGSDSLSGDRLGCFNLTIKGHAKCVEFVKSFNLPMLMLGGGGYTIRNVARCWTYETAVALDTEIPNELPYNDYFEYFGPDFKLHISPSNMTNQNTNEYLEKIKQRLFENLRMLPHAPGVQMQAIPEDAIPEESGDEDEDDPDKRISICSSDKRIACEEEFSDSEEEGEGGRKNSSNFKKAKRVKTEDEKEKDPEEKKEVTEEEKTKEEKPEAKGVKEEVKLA

[4] = biological target: T2, Protein deacetylase HDAC6 (Homo sapiens) (UniProt Q9UBN7); assay: Inhibition of HDAC6 (unknown origin) after 60 mins by SAMDI mass spectrometric analysis
T2 sequence (whole entry): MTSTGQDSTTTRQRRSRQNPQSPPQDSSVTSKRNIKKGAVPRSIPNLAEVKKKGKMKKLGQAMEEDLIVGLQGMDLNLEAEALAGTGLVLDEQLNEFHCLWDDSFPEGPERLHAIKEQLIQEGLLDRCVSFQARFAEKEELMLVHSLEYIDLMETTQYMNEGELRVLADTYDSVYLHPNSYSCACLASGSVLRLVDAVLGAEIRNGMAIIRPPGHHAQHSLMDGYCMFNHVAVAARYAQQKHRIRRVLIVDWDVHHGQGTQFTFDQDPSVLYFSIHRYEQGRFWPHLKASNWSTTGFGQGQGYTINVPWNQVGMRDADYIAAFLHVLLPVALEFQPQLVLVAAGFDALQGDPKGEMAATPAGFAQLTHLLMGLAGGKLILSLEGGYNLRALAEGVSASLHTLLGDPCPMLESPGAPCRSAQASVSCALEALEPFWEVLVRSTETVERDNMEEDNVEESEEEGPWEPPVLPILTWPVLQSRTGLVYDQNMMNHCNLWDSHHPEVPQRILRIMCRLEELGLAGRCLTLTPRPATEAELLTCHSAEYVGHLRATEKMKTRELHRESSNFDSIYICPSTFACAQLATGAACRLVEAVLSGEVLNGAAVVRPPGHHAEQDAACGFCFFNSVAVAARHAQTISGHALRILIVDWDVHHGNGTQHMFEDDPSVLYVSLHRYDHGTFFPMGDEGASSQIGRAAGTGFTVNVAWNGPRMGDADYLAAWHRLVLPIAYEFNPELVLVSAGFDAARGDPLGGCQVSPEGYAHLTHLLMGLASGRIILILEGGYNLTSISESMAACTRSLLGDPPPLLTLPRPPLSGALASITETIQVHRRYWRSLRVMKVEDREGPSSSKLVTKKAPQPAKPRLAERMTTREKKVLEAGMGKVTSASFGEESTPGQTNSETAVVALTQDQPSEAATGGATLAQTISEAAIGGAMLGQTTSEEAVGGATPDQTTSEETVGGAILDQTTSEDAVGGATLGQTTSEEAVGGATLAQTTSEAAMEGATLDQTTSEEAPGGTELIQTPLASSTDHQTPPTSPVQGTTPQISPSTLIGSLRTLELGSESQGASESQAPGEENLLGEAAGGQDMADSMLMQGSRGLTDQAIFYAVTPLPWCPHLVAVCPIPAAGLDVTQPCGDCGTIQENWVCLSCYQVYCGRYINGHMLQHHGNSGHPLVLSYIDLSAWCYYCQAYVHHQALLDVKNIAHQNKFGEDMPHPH

LNCaP = assay: Cytotoxicity against human LNCAP cells assessed as growth inhibition by MTS assay; format: functional, cell-based
In short: (§3)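 Cells kept at 37°C in 5% CO2. Cells were plated 24 h before compound treatment, with top concentration 20 μM and final DMSO 0.1%. Viability was read by MTS per the kit protocol. IC50 is mean ± SD from at least 2 independent triplicate experiments.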

[5] = Aqueous solubility of the compound; format: physicochemical; settings: buffer
Jurkat = assay: cells; format: functional, cell-based, Homo sapiens
DU-145 = assay: Cytotoxicity against human DU145 cells assessed as growth inhibition by MTS assay; format: functional, cell-based
In short: as §3, with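 “CO2. DU-145 grew in EMEM and LNCaP in RPMI 1640, each with 10% FBS.” for “CO2.”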

[6] = biological target: T2, Protein deacetylase HDAC6 (Homo sapiens); assay: Inhibition of HDAC6 (unknown origin) at 10 uM after 60 mins by SAMDI […] analysis relative to control; in short: as §1
Histone deacetylase 8 = biological target: T3, Histone deacetylase 8 (Homo sapiens, UniProt Q9BY41); assay: as §2
T3 sequence (Q9BY41 whole entry): T1 sequence (whole entry)

[7] = Homo sapiens, LNCaP, read-out: IC50
[8] = Homo sapiens, Jurkat, 72 h, read-out: IC50
[9] = Homo sapiens, DU-145, read-out: IC50

inhibition [2] | inhibition [3] | inhibition [4] | SMILES | also measured
 |  |  | CN(C)c1ccc(-c2ccc(Cn3cccc(O)c3=S)cc2)cn1 | inhibition [1]: 34%
inactive | inactive | inactive | N#Cc1ccc(-c2ccc(Cn3cccc(O)c3=O)cc2)cc1 | 
 |  |  | Oc1ccc[nH]c1=S | IC50 (LNCaP; lncap): Not Active; solubility [5]: < 65 µg/mL; IC50 (Jurkat; jurkat): Not Active; IC50 (DU-145; du-145): Not Active
inactive | inactive | inactive | O=c1c(O)cccn1Cc1ccc(-c2ccccc2)cc1 | 
inactive | inactive | inactive | N#Cc1cccc(-c2ccc(Cn3cccc(O)c3=O)cc2)c1 | 
inactive | inactive | inactive | Cc1cccc(-c2ccc(Cn3cccc(O)c3=O)cc2)c1 | 
 |  |  | Oc1cccnc1O | inhibition [6]: < 20%; inhibition [1]: < 20%
 |  |  | N#Cc1cccc(-c2ccc(Cn3cccc(O)c3=S)cc2)c1 | inhibition [6]: 44%
inactive | inactive | inactive | CN(C)c1ccc(-c2ccc(Cn3cccc(O)c3=O)cc2)cn1 | 
inactive | inactive | inactive | Cc1ccccc1-c1ccc(Cn2cccc(O)c2=O)cc1 | 
 |  |  | CN(C)c1ccc(-c2ccc(Cn3cccc(O)c3=S)cc2)cc1 | inhibition [6]: < 20%; IC50 (LNCaP; [7]): 16.2 µM; solubility [5]: < 65 µg/mL; IC50 (Jurkat; [8]): 10.6 µM; IC50 (DU-145; [9]): > 20 µM
inactive | inactive | inactive | CN(C)c1ccc(-c2ccc(Cn3cccc(O)c3=O)cc2)cc1 | 
 |  |  | Cc1ccccc1-c1ccc(Cn2cccc(O)c2=S)cc1 | IC50 (LNCaP; [7]): 7.75 µM
inactive | inactive | inactive | O=c1c(O)cccn1Cc1ccc(-c2ccncc2)cc1 | 
inactive | inactive | inactive | Cn1cccc(O)c1=O | 
inactive | inactive | inactive | Cc1ccc(-c2ccc(Cn3cccc(O)c3=O)cc2)cc1 | 
 |  |  | Oc1cccn(Cc2cn(-c3ccccc3)nn2)c1=S | IC50 (Histone deacetylase 8): 1.57 µM; IC50 (LNCaP; [7]): 13.1 µM; IC50 (Jurkat; [8]): 4.68 µM; IC50 (DU-145; [9]): > 20 µM
inactive | inactive | inactive | O=c1c(O)cccn1Cc1ccccc1 | 
